This is a sample that favours compounds with a hit; in the whole collection about 1.3% have one here.
H9c2 TAG inh – reduces triacylglycerol accumulation in H9c2 cells; Nile Red lipid (TAG) fluorescence; cells loaded with 200 µM oleic acid; inhibition, % at 12.5 µM; 230,000 compounds, 0.66% hits;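 active = pattern-corrected inhibition of lipid staining of at least 50% with the nuclear-stain viability signal not falling by more than 50%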
MT1-MMP act inh – inhibitors of human MT1-MMP activation; GFP/RFP ratio change, % at 20 µM; HT1080 RFP-PRO-GFP cells, GFP/RFP ratio fluorescence, overnight; percent of plate control window, DMSO zero; 360,000 compounds, 0.061% hits; P50281; AID 651647;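 active = GFP/RFP ratio change of at least 30% with cell ATP level not reduced by more than half and red fluorescence within 50% of control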
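Material – HT1080 RFP-PRO-GFP cells · Control set – DMSO wells and RFP-L50D-GFP cells · Incubation – overnight cell settling, then overnight compound exposure, 37 °C, 5% CO2 · Compound dosing – single-point 20 µM compound, 1% DMSO · Read-out – GFP/RFP fluorescence ratio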
Efflux pump inh – antifungal efflux pump inhibition, Nile Red retention | inhibition, % at 10 µM | 330,000 compounds, 0.44% hits | S. cerevisiae Candida pump triplex;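 active = plate passing quality check with inhibition over a set limit, or well fluorescence over plate mean plus 4 SD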;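 also: Nile Red retained in pooled yeast measured as flow cytometry median fluorescence; higher means more Nile Red kept so more efflux inhibition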
HGIII-sPLA2 inh – Blocks human group III sPLA2 activity; Q9NZ20; QFRET BODIPY PC-A2 liposome hydrolysis, fluorescence; inhibition, % at 12.2 µM; 370,000 compounds, 0.56% hits; AID 743126;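 active = inhibition above mean plus 3 SD of compounds lying within the high and low control bounds, cut at about 19% in these data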
Target sequence (Q9NZ20 whole entry, looked up): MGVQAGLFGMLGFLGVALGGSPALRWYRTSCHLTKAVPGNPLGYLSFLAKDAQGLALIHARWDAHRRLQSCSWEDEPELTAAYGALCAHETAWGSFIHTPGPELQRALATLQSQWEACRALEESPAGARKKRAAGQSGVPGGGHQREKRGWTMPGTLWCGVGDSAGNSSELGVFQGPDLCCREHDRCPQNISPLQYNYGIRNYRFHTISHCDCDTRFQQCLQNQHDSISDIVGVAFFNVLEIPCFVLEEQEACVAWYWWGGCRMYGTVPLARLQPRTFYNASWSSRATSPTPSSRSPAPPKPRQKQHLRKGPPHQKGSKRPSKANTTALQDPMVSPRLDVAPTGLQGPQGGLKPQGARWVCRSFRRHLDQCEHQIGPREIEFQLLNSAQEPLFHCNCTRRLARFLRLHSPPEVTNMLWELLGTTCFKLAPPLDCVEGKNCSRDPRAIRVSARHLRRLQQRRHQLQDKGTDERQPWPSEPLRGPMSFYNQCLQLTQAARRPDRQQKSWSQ
Yeast cmpd fluor – compound fluorescence in yeast efflux pump counter-screen | shares compounds with Efflux pump inh | fluorescence ratio to DMSO, % at 10 µM | S. cerevisiae AD/pABC3, flow cytometry | 1,700 compounds, 4% hits;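 active = fluorescence ratio to DMSO above its plate's cutoff, the plate mean ratio plus 5 SD, cut at about 210% in these data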;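 also: unstained yeast with no Nile Red so the signal is compound autofluorescence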
Mdr1 pump inh – inhibitors of Candida albicans Mdr1 efflux pump; S. cerevisiae AD/CaMDR1, Nile Red efflux, flow cytometry; 1,700 compounds, 1% hits; inhibition, % at 10 µM; AID 588518; shares compounds with Efflux pump inh; in the data active = inhibition above about 26%;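 also: higher means more Nile Red retained so more efflux inhibition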
CaCdr2 efflux inh – inhibitors of Candida albicans Cdr2 efflux pump; shares compounds with Efflux pump inh; S. cerevisiae AD/CaCDR2, Nile Red retention, flow cytometry; Nile Red retention ratio vs DMSO, % at 10 µM; 1,700 compounds, 4% hits; AID 588520; in the data active = Nile Red retention ratio vs DMSO above about 190%;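 also: higher ratio means more blocking of Cdr2 efflux of the dye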
CaCdr1 efflux inh – inhibitors of Candida albicans Cdr1 efflux pump | shares compounds with Efflux pump inh | S. cerevisiae AD/CaCDR1, Nile Red efflux, flow cytometry | inhibition, % at 10 µM | 1,700 compounds, 1% hits | AID 588522;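 active = inhibition above the screen-wide mean plus twice its standard deviation, cut at about 32% in these data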
Each line names hits and unclear results; the compound was inactive in the other large screens (follow-up assays come after a bar, where shown).

O=C(NCCc1ccccc1F)c1cccc2cccnc12	none (no result: H9c2 TAG inh)
COc1ccc(-n2c(Cc3cccs3)nnc2SCC(=O)Nc2ccc3c(c2)OCCO3)cc1	none
CCNC(=O)C1(C)CCCN(Cc2noc(-c3c(C)noc3C)n2)C1 (configuration not stated)	none (no result: Efflux pump inh)
CCOc1ccc(CCNC(=O)COC(=O)c2cc([N+](=O)[O-])ccc2N2CCOCC2)cc1OCC	Efflux pump inh 9.2 | Yeast cmpd fluor inactive | Mdr1 pump inh inactive | CaCdr2 efflux inh inactive | CaCdr1 efflux inh inactive
COc1cc(OC)cc(-c2sc3ccc(OC)cc3c2-c2ccc(OCCN3CCOCC3)cc2)c1	Efflux pump inh 159.9 (no result: HGIII-sPLA2 inh) | Yeast cmpd fluor inactive | Mdr1 pump inh 94.9 | CaCdr2 efflux inh inactive | CaCdr1 efflux inh 128.1
COc1ccc(N=Cc2ccccc2O)cc1	none (no result: Efflux pump inh)
Cc1ccc2c(c1)C(=O)C(=O)N2CCCOc1ccccc1C	none
Cc1cc(S(=O)(=O)NCC(c2ccc3c(c2)OCO3)N2CCOCC2)ccc1F (configuration not stated)	Efflux pump inh 1.0 | Yeast cmpd fluor inactive | Mdr1 pump inh inactive | CaCdr2 efflux inh inactive | CaCdr1 efflux inh inactive
C#CCOCCOCCOCCNc1nc(N2CCN(C(=O)[C@H]([C@@H](C)CC)n3cc([C@@H](N)CO)nn3)CC2)nc(N2CCN(C(=O)[C@H](CCCCN)n3cc([C@@H](N)CC(C)C)nn3)CC2)n1	none (no result: H9c2 TAG inh, MT1-MMP act inh)
CC1C(=O)N2CCCc3cc(S(=O)(=O)N4CCCCC4)cc1c32 (configuration not stated)	Efflux pump inh 0.7 | Yeast cmpd fluor inactive | Mdr1 pump inh inactive | CaCdr2 efflux inh inactive | CaCdr1 efflux inh inactive
Cc1cc(C)cc(NC(=O)c2ccc(CNc3c(N4CCCC4)c(=O)c3=O)cc2)c1	none
Cn1cc(/C=C/c2cc[n+](C)cc2)c2cc(Cl)ccc21	Efflux pump inh 5.9 (no result: H9c2 TAG inh) | Yeast cmpd fluor 735 | Mdr1 pump inh inactive | CaCdr2 efflux inh inactive | CaCdr1 efflux inh inactive
O=C(NNc1nc2c(F)cc(F)cc2s1)C1COc2ccccc2O1 (configuration not stated)	none
Cn1cc([N+](=O)[O-])c(C(=O)Nc2ccn(C34CC5CC(CC(C5)C3)C4)n2)n1	Efflux pump inh 16.4 | Yeast cmpd fluor inactive | Mdr1 pump inh inactive | CaCdr2 efflux inh inactive | CaCdr1 efflux inh inactive
CC(Oc1ccc(Br)cc1)C(=O)Nc1nnc(C2CC2)s1 (configuration not stated)	none | Yeast cmpd fluor inactive | Mdr1 pump inh inactive | CaCdr2 efflux inh inactive | CaCdr1 efflux inh inactive
Cn1cc(/C=C/c2cc[n+](C)cc2)c2cc(F)ccc21	Efflux pump inh 9.5 (no result: H9c2 TAG inh, HGIII-sPLA2 inh) | Yeast cmpd fluor 743 | Mdr1 pump inh inactive | CaCdr2 efflux inh inactive | CaCdr1 efflux inh inactive
CC(C)(C)OC(=O)NCc1ccc(NC(=O)c2nc[nH]c2C(=O)NCCCCCCNC(=O)c2[nH]cnc2C(=O)Nc2ccc(CNC(=O)OC(C)(C)C)cc2)cc1	Efflux pump inh 1.8 | Yeast cmpd fluor inactive | Mdr1 pump inh inactive | CaCdr2 efflux inh inactive | CaCdr1 efflux inh inactive
Cc1ccc(S(=O)(=O)N2CCOCC2)cc1C(=O)NCC1CCCO1 (configuration not stated)	none
O=C(NCc1ccccc1Cl)C(=O)NCC1OCCN1S(=O)(=O)c1ccc(F)cc1 (configuration not stated)	none
O=C(CSc1nnc(-c2cccnc2)n1-c1ccccc1)Nc1ccc2c(c1)OCCO2	none (no result: H9c2 TAG inh, MT1-MMP act inh, Efflux pump inh)
O=C1C(=O)N(CC2CCCO2)C(c2ccccc2[N+](=O)[O-])/C1=C(/O)c1ccccc1 (configuration not stated)	Efflux pump inh 1.4 | Yeast cmpd fluor inactive | Mdr1 pump inh inactive | CaCdr2 efflux inh inactive | CaCdr1 efflux inh inactive
Clc1ccc(CN2CCN(N=Cc3ccncc3)CC2)cc1	none (no result: H9c2 TAG inh, MT1-MMP act inh, Efflux pump inh)
CCc1[nH]nc(C(=O)N/N=C/c2ccncc2)c1C	none
Cc1ccc(NC(=O)C2CCN(S(=O)(=O)c3ccc(F)cc3)CC2)cc1	none (no result: H9c2 TAG inh)
NC1=NC[C@@H](Cc2ccc(O)cc2)N1CCc1cccc2ccccc12	none | Yeast cmpd fluor inactive | Mdr1 pump inh inactive | CaCdr2 efflux inh inactive | CaCdr1 efflux inh inactive
COc1ccc(NC(=O)CCCn2cnc3ccccc3c2=O)cc1	none (no result: H9c2 TAG inh)
O=C(O)CC/C(=N\NC(=O)c1ccccc1Br)c1ccccc1	Efflux pump inh 18 (no result: H9c2 TAG inh) | Yeast cmpd fluor inactive | Mdr1 pump inh inactive | CaCdr2 efflux inh inactive | CaCdr1 efflux inh inactive
COc1ccc(S(=O)(=O)N2CCOC2CNC(=O)C(=O)NCc2ccccc2OC)cc1 (configuration not stated)	Efflux pump inh 1.1 | Yeast cmpd fluor inactive | Mdr1 pump inh inactive | CaCdr2 efflux inh inactive | CaCdr1 efflux inh inactive
Cc1cc(C(=O)NNS(=O)(=O)c2ccc(C(C)(C)C)cc2)nn1C(C)(C)C	Efflux pump inh 0.6 | Yeast cmpd fluor inactive | Mdr1 pump inh inactive | CaCdr2 efflux inh inactive | CaCdr1 efflux inh inactive
N#CCCN1CCN(C(=S)c2ccc(-c3ccc(Cl)c(Cl)c3)o2)CC1	Efflux pump inh 1.0 (no result: H9c2 TAG inh) | Yeast cmpd fluor inactive | Mdr1 pump inh inactive | CaCdr2 efflux inh inactive | CaCdr1 efflux inh inactive
Nc1ccn(CC(=O)NCCc2ccccn2)c(=O)n1	Efflux pump inh 2.8 | Yeast cmpd fluor inactive | Mdr1 pump inh inactive | CaCdr2 efflux inh inactive | CaCdr1 efflux inh inactive
CCCCn1c(N)c(N(C(=O)CSc2nnc(C)n2-c2ccccc2)C2CCCC2)c(=O)[nH]c1=O	none
NC(=Nc1cccc(F)c1)NC(=O)OCc1ccccc1	none (no result: H9c2 TAG inh, MT1-MMP act inh, Efflux pump inh)
CN(C)CCCNc1cc(C(C)(C)C)nc2c(-c3ccc(Cl)cc3)cnn12	none
CCSc1nnc(NC(=O)c2cc(OC)c(OC)c(OC)c2)s1	none
O=C1CSC(=S)N1c1cccc(O)c1	none (no result: H9c2 TAG inh)
N/C(=N\OC(=O)CCc1ccccc1)c1ccc(Br)cc1	none (no result: H9c2 TAG inh)
CCCCNC(=O)/C=C1\Sc2ccccc2NC1=O	none (no result: H9c2 TAG inh)
Cc1ccc(S(=O)(=O)N2CCC(C(=O)N[C@@H](C)C(=O)Nc3ccc(F)cc3)CC2)cc1	Efflux pump inh 0.8 (no result: H9c2 TAG inh) | Yeast cmpd fluor inactive | Mdr1 pump inh inactive | CaCdr2 efflux inh inactive | CaCdr1 efflux inh inactive

Screens deposited in PubChem by several laboratories.
